Screens from PubChem.
TRPC4 block – inhibitors of mouse TRPC4 channel; B-score at 10 µM; HEK293 TRPC4beta/mu-opioid, DAMGO-evoked Fluo4 calcium flux; stronger effect = lower value; AID 2247; 300,000 compounds, 0.39% hits;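 active means B-score over 3 SD under the library average, no early fluorescence shift, positive overall ratio signal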
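Material: HEK293 cells with stable TRPC4beta plus mu-opioid receptor expression / Probe or stimulus: DAMGO in two steps, submaximal then maximal / Compound: single concentration per test compound / Technique: kinetic Fluo4 fluorescence imaging of calcium influx / Read-out: per-well B score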
TRPC4 PAM – allosterically enhances the mouse TRPC4 cation channel | Q9QUQ5 | AID 2227 | B-score at 10 µM | HEK293 TRPC4beta/mu-opioid, DAMGO EC20, Fluo-4 Ca2+ flux; stronger effect = higher value | 310,000 compounds, 0.42% hits;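 active means B-score of calcium response area above 5 SD of library B-scores, with initial fluorescence ratio within 5 SD of library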;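 further: B-score of integrated fluorescence ratio over time as area under calcium response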
TRPC4 agonist – opens the mouse TRPC4 cation channel; HEK293 TRPC4beta/mu-opioid, Fluo4 calcium fluorescence; stronger effect = higher value; B-score at 10 µM; 310,000 compounds, 0.49% hits; AID 2237;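 active means B-score above 5 SD of library B-scores, and initial fluorescence ratio not above library mean plus 5 SD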;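 further: positive B-score marks a calcium rise read as TRPC4 activation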
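Technique: kinetic Fluo4 calcium fluorescence; Test system: TRPC4beta and mu-opioid receptor HEK293 stable cells; Measure: B-scored integrated calcium fluorescence ratio; Benchmarks: low control buffer alone, high control maximal DAMGO; Schedule: 45 min room-temperature Fluo4 loading, 110 s read.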
TRPC6 inh – inhibitors of mouse TRPC6 channel | Q61143 | HEK293-TRPC6, membrane potential dye, ACh-evoked depolarization; stronger effect = lower value | B-score at 10 µM | 310,000 compounds, 1.1% hits;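 active means B-score under library mean minus 3 SD, initial fluorescence not abnormally high, positive integrated signal ratio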;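 further: B-score derived from integrated fluorescence ratio over the kinetic read; more negative B-score means stronger inhibition of depolarization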
Target sequence (Q61143 whole entry, looked up): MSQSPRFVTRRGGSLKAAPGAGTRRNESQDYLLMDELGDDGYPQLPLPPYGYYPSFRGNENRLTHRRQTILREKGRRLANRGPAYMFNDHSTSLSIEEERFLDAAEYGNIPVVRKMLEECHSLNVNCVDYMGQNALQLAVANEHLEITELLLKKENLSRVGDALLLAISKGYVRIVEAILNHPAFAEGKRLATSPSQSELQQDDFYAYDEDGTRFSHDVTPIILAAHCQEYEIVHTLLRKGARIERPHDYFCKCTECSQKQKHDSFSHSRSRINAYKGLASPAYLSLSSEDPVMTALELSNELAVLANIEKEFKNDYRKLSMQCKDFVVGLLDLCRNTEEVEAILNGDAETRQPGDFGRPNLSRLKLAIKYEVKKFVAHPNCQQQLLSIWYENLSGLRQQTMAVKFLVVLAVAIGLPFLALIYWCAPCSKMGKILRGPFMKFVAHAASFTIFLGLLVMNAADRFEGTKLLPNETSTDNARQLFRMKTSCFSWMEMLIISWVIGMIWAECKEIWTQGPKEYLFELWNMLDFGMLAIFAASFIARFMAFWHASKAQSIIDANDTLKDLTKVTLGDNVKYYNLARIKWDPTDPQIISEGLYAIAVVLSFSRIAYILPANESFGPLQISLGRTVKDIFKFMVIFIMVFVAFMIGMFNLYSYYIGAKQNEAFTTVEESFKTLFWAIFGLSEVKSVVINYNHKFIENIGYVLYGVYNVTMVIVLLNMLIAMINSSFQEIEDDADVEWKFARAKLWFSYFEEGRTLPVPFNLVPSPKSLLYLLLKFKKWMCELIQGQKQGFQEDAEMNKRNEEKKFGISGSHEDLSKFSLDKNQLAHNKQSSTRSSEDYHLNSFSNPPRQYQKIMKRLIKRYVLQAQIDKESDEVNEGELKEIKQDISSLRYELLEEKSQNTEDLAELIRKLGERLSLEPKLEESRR
TRPC6 act – activators of mouse TRPC6 channel. Q61143. HEK293-TRPC6 membrane potential dye fluorescence; stronger effect = higher value. B-score at 10 µM. 310,000 compounds, 0.13% hits;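 active means B-score of the integrated fluorescence ratio above library mean plus 3 SD, and starting fluorescence ratio within library mean plus 5 SD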;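 further: higher score means more depolarization so channel activation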
TRPC4 sel inh 2 – second selectivity test of TRPC6 inhibitors: effect on mouse TRPC4. shares compounds with TRPC6 inh. 920 compounds, 42% hits. AID 2776. HEK293 TRPC4/MOR, membrane potential dye fluorescence; channel activated by saturating DAMGO dose. inhibition, % at 10 µM;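 active means compounds whose fluorescence signal differed from control wells by over 3 SD, either direction, in both duplicate plates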
TRPC4 spec – selectivity of TRPC6 inhibitors: effect on mouse TRPC4 | shares compounds with TRPC6 inh | HEK293 TRPC4/mu-opioid, membrane potential fluorescence | activity change, negative = inhibition, % at 10 µM | 920 compounds, 61% hits;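 active means rise or fall in signal beyond 3 SD of buffer-only wells in both replicate plates, either sign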;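 further: integrated kinetic ratio of fluorescence range over baseline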
HEK293 MPD ctr 2-1 – parental HEK293 nonspecific activity of TRPC6 inhibitors, second screen. signal change vs control, % at 10 µM. 920 compounds, 31% hits. AID 2779. shares compounds with TRPC6 inh. parental HEK293 membrane potential dye fluorescence; maximal acetylcholine challenge after compound addition;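 active means membrane potential signal moving either way by over 3 SD of the maximum-effect control, in both duplicate plates, meaning non-specific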
HEK293 MPD ctr-1 – counter-screen for TRPC6 inhibitors: effect in parental HEK293 cells; parental HEK293 membrane potential dye fluorescence; shares compounds with TRPC6 inh; 920 compounds, 60% hits; membrane potential signal change, % at 10 µM; AID 2780;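 active means membrane potential signal shifting up or down by more than 3 SD of buffer-only wells, on both duplicate plates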
HEK293 MPD ctr-2 – parental HEK293 nonspecific activity of TRPC6 modulators; shares compounds with TRPC6 inh; membrane potential dye fluorescence; membrane potential signal change, % at 10 µM; 2,400 compounds, 51% hits; AID 488924;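 active means membrane potential signal moves up or down beyond 5 SD from buffer-only wells, on both duplicate plates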
HEK293 MPD ctr 2-2 – second check of TRPC6 modulator effects in parental HEK293 cells | shares compounds with TRPC6 inh | membrane potential dye fluorescence; after compound, maximal acetylcholine stimulation | inhibition, % at 10 µM | 2,400 compounds, 14% hits | AID 488926;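 active means membrane potential signal drops by more than 5 SD from the mean control signal, in both duplicate plates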;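 further: plate controls were acetylcholine ECmax control wells for no effect and buffer only wells for full effect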
TRPC4 ctr mod – tests whether TRPC6 modulators also affect mouse TRPC4 | shares compounds with TRPC6 inh | AID 488927 | 2,400 compounds, 69% hits | percent change from control (negative = decrease, positive = increase), % at 10 µM | HEK293 TRPC4/mu-opioid, membrane potential fluorescence;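 active means membrane potential signal moved up or down beyond 5 SD of buffer control wells, in both duplicate plates, actives on both sides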;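 further: plate controls were assay buffer wells for no effect and DAMGO maximal-effect wells for full effect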
TRPC4/MOR inh 2 – second check of whether TRPC6 modulators also affect mouse TRPC4; shares compounds with TRPC6 inh; HEK293 TRPC4/mu-opioid, membrane potential dye fluorescence; stimulated with maximal-effect DAMGO; inhibition, % at 10 µM; 2,400 compounds, 55% hits; AID 488928;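 active means drop in membrane potential signal beyond 5 SD of the control wells in both duplicate plates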;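 further: TRPC4 counter screen for TRPC6 hits run under conditions tuned for TRPC6 not TRPC4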
TRPC6 inh conf – mouse TRPC6 inhibitor confirmation | inhibition, % at 10 µM | shares compounds with TRPC6 inh | HEK293-TRPC6, membrane potential dye, ACh-evoked depolarization | 3,300 compounds, 43% hits;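 active means fluorescence ratio falls more than 5 SD below the full-stimulation control mean, in both duplicate runs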;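 further: integrated fluorescence ratio of peak minus minimum over baseline after agonist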
TRPC6 act conf – mouse TRPC6 activator confirmation; shares compounds with TRPC6 inh; HEK293-TRPC6 membrane potential dye fluorescence, FDSS; activation, % at 10 µM; 2,800 compounds, 11% hits; AID 488961;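 active means ratio signal rise beyond 5 SD above unstimulated control wells' mean, seen in both duplicate runs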;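 further: plate controls were buffer EC0 wells for no effect and acetylcholine ECmax response for full effect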
* marks the source's active call; other numbers are inactive results; i = inactive; nt = no result shown; + = active, no number. Sampled rows, rich in hits. Any-hit rate of the full collection: about 2.3%.

SMILES	TRPC4 block	TRPC4 PAM	TRPC4 agonist	TRPC6 inh	TRPC6 act	TRPC4 sel inh 2	TRPC4 spec	HEK293 MPD ctr 2-1	HEK293 MPD ctr-1	HEK293 MPD ctr-2	HEK293 MPD ctr 2-2	TRPC4 ctr mod	TRPC4/MOR inh 2	TRPC6 inh conf	TRPC6 act conf
COc1ccccc1NC(=O)COc1ccc(Br)cc1CNC1CCCC1	i	i	i	-7.56*	i	54.0%*	13.5%*	237.5%*	9.8%*	nt	nt	nt	nt	i	i
CN(C)CCNc1cc(-c2ccncc2)nc2ccccc12	i	15*	i	-11.3*	i	nt	nt	nt	nt	-327.5%*	90.0%*	-81.0%*	77.5%*	75.0%*	i
CC(=O)N1c2ccc(S(=O)(=O)N3CCC(C(=O)Nc4cccc(F)c4)CC3)cc2CC1C (stereo not drawn)	i	i	i	i	i	nt	nt	nt	nt	nt	nt	nt	nt	nt	nt
CCN(CC)CC(=O)Nc1ccc([N+](=O)[O-])cc1	i	i	i	i	i	nt	nt	nt	nt	nt	nt	nt	nt	nt	nt
N=C(N)SCc1ccc(O)c([N+](=O)[O-])c1	i	i	i	i	i	nt	nt	nt	nt	nt	nt	nt	nt	nt	nt
CCOC(=O)C1CCN(C(=O)c2ccccc2NS(=O)(=O)c2ccccc2)CC1	i	i	i	i	i	nt	nt	nt	nt	nt	nt	nt	nt	nt	nt
CCNc1ccc2noc3c2c1C(=O)c1ccccc1-3	i	i	i	-5.78*	i	nt	nt	nt	nt	231.0%*	108.0%*	-281.5%*	144.0%*	70.5%*	i
CN1C(=O)CS/C1=N\NC(=O)COc1cccc2cccnc12	i	i	i	-5.9*	i	nt	nt	nt	nt	-230.0%*	i	-42.5%*	i	i	i
CSc1nc(C(=O)N2CCCC(C(=O)c3ccc(Cl)cc3)C2)cs1 (stereo not drawn)	i	i	i	-5.89*	i	nt	nt	nt	nt	138.0%*	i	33.0%*	i	i	nt
CCC(C)(C)C1CCC2(CC1)NC(=O)N(CC(=O)Nc1cc(C(F)(F)F)ccc1N1CCOCC1)C2=O (stereo not drawn)	i	i	i	i	i	nt	nt	nt	nt	nt	nt	nt	nt	nt	nt
CN(C)S(=O)(=O)N1CCN(C(=O)c2ccccc2Cl)CC1	i	i	i	-4.98*	i	nt	nt	nt	nt	i	i	i	i	i	i
C[n+]1ccc(/C=N/Nc2nc(Cl)c(C#N)c(Cl)c2Cl)cc1	i	i	i	-7.59*	i	65.5%*	i	-108.0%*	i	nt	nt	nt	nt	61.9%*	i
Cc1ccc(-n2cc(CN3CCN(Cc4nccn4C)CC3)c(-c3ccc(F)cc3)n2)cc1	i	i	i	i	i	nt	nt	nt	nt	nt	nt	nt	nt	nt	nt
O=C(CN1C(=O)NC2(CCCC2)C1=O)c1ccc(Cl)s1	i	i	i	i	i	nt	nt	nt	nt	nt	nt	nt	nt	nt	nt
c1ccc2nc3c(nc2c1)c1ccccc1n3CCN1CCOCC1	i	i	i	-5.12*	i	nt	nt	nt	nt	i	i	-8.5%*	34.0%*	i	i
O=C(NCc1cccnc1)c1cccn2c(=O)c3sccc3nc12	i	i	i	-7.33*	i	i	-25.7%*	i	-340.5%*	nt	nt	nt	nt	i	i
OCC1(Cc2ccccc2Cl)CCN(C/C=C/c2ccccc2)CC1	i	i	i	-5.3*	i	nt	nt	nt	nt	131.5%*	i	25.0%*	59.5%*	i	nt
COc1ccc(OCCCC(=O)OC(C)C(=O)Nc2cccc(C(C)=O)c2)cc1 (stereo not drawn)	i	i	i	i	i	nt	nt	nt	nt	nt	nt	nt	nt	nt	nt
CCOC(=O)/C(=C/C=C1\Sc2cc(C)c(C)cc2N1CC)C(C)=O	i	i	i	-5.02*	i	nt	nt	nt	nt	+	+	281.5%*	52.0%*	i	nt
CCOC(=O)N1CCc2c(sc(NC(=O)CN3CCN(C)CC3)c2C(=O)Nc2ccccc2)C1	i	i	i	-5.34*	i	nt	nt	nt	nt	-83.0%*	i	-23.5%*	46.0%*	i	i
Cc1nnc(SCCn2c(N3CCCCC3)nc3c2c(=O)n(C)c(=O)n3C)s1	i	i	i	i	i	nt	nt	nt	nt	nt	nt	nt	nt	nt	nt
CCCN(CC#CC(O)(c1ccccc1)c1cccnc1)CCC (stereo not drawn)	i	i	i	i	i	nt	nt	nt	nt	nt	nt	nt	nt	nt	nt
COc1ccc(N2CCc3c(C)nc4c(OC)cccc4c32)cc1	i	i	i	-7.98*	i	52.0%*	-24.0%*	i	-320.0%*	nt	nt	nt	nt	58.2%*	i
CC(NC(=O)c1cccs1)C(S)c1ccccc1 (stereo not drawn)	i	i	i	i	i	nt	nt	nt	nt	nt	nt	nt	nt	nt	nt
COc1ccc(OC)c(Nc2c3ccccc3nc3ccccc23)c1	-6*	i	i	-6*	i	nt	nt	nt	nt	-182.0%*	i	-30.5%*	70.0%*	53.0%*	i
CCN(CC)CCCNc1cc(C)nc2cc(-c3cccs3)nn12	i	i	i	-7.54*	i	nt	nt	nt	nt	-415.5%*	i	-62.0%*	51.5%*	44.5%*	i
CCCC(=O)N1CCCC(c2nc(-c3cccc(OC)c3)no2)C1 (stereo not drawn)	i	i	i	i	i	nt	nt	nt	nt	nt	nt	nt	nt	nt	nt
CN(CCCN1c2ccccc2CCc2ccccc21)CC(=O)c1ccc(Cl)cc1	i	i	i	i	i	nt	nt	nt	nt	nt	nt	nt	nt	nt	nt
CCCc1cc(C(=O)Cc2ccc(F)cc2)c(O)cc1O	i	i	i	i	i	nt	nt	nt	nt	nt	nt	nt	nt	nt	nt
CCCCCOc1ccc(CSC(=N)N)cc1[N+](=O)[O-]	i	i	i	-7.61*	i	45.5%*	i	i	-130.0%*	nt	nt	nt	nt	80.2%*	i
